Test results: ChEMBL document CHEMBL3865807, “Syntheses and photodynamic activity of some glucose-conjugated BODIPY dyes” (Eur J Med Chem, 2016)
Calls of active or inactive are those of the source. No cut-off for these calls is given here.

What was measured:
[1] = Drug uptake in cytoplasm of human A549 cells at 1 uM after 0.25 to 3 hrs by Hoechst 33342 staining based fluorescence microscopy; assay type: ADME, cell-based; details: a549, 1 µM
In short: (§1)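 A549 cells on coverslips loaded with dyes (1 µM) for 0.25, 0.5, 1, 2 or 3 h at 37 °C, washed, counterstained with Hoechst 33342 (10 µM), mounted in 70% glycerol; red dye and blue nuclear fluorescence imaged by fluorescence microscopy (40×) and overlaid.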

Bos taurus [2] = organism: Bos taurus; assay: Binding affinity to calf thymus duplex DNA assessed as decrease in intensities of maximum absorption at 20 uM by spectrophotometric titration analysis
Bos taurus [3] = organism: Bos taurus; assay: Binding affinity to calf thymus duplex DNA by UV-visible spectra analysis
A549 [4] = assay: Photocytotoxicity against human A549 cells assessed as decrease in cell viability at 500 to 5000 nM preincubated for 1 hr followed by 0.77 mW/cm2 white light irradiation measured after 24 hrs by MTT assay; assay type: functional, cell-based; details: TDE = time-dependent effect
In short: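 A549 cells (1×10^4/well), plated overnight, given compound for 1 h in serum-free medium, washed twice with PBS, irradiated 0.5, 1, 2 or 4 h at 0.77 mW/cm² (37 °C, 5% CO₂), then 24 h in regular medium; MTT 0.5 mg/mL for 6 h, formazan dissolved in 0.01 N HCl/10% SDS, A550.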

[5] = Cytotoxicity against human A549 cells assessed as decrease in cell viability up to 200 uM after 48 hrs under dark condition by MTT assay; assay type: toxicity, cell-based; details: a549, 48 h
In short: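 Dark toxicity: A549 cells treated as in the MTT protocol (1 h compound exposure, serum-free medium, washed) with no light, then assessed at 48 h by MTT (0.5 mg/mL, 6 h, formazan in HCl/SDS, A550).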

[6] = Photocytotoxicity against human A549 cells assessed as decrease in cell viability preincubated for 1 hr followed by 0.77 mW/cm2 white light irradiation for 80 mins measured after 24 hrs by MTT assay; assay type: functional, cell-based; details: A549, light or radiation study
In short: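 IC50 from MTT: A549 cells (1×10^4/well) given graded compound concentrations 1 h in serum-free DMEM (vehicle ≤0.1% DMSO), washed, photo-exposed 80 min at 0.77 mW/cm², regular medium 24 h; MTT 0.5 mg/mL 6 h, A550; viability relative to vehicle control; four replicates, three experiments, mean ± SEM.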

Bos taurus [7] = organism: Bos taurus; assay: Binding affinity to calf thymus duplex DNA assessed as decrease in intensities of maximum absorption at 20 uM by spectrophotometric titration analysis
[8] = Drug uptake in human A549 cells assessed as mean fluorescence intensity at 2.5 uM after 2 hrs by flow cytometry (reference value: 2.4 +/- 1.1); assay type: ADME, cell-based; details: a549, 2 h
[9] = Drug uptake in human A549 cells assessed as mean fluorescence intensity at 2.5 uM after 4 hrs by flow cytometry (reference value: 2.4 +/- 1.1); assay type: ADME, cell-based; details: a549, 4 h
[10] = Drug uptake in human A549 cells assessed as mean fluorescence intensity at 2.5 uM after 8 hrs by flow cytometry (reference value: 2.4 +/- 1.1); assay type: ADME, cell-based; details: a549, 8 h
[11] = Drug uptake in human A549 cells assessed as mean fluorescence intensity at 2.5 uM after 16 hrs by flow cytometry (reference value: 2.4 +/- 1.1); assay type: ADME, cell-based; details: a549, 16 h
[12] = Drug uptake in human A549 cells assessed as mean fluorescence intensity at 2.5 uM after 24 hrs by flow cytometry (reference value: 2.4 +/- 1.1); assay type: ADME, cell-based; details: a549, 24 h
[13] = Drug uptake in human A549 cells at 1 uM after 0.25 to 3 hrs by Hoechst 33342 staining based fluorescence microscopy; assay type: ADME, cell-based; details: a549, 1 µM; in short: as §1
A549 [14] = assay: Photocytotoxicity against human A549 cells assessed as necrosis at 2.5 uM preincubated for 1 hr followed by 0.77 mW/cm2 white light irradiation for 80 mins measured after 2 hrs by trypan blue staining based phase contrast microscopy; assay type: functional, cell-based
In short: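 Cells (1×10^5/well) on coverslips treated 1 h with dye (2.5 µM) or 0.1% DMSO, irradiated 80 min, serum added, 2 h later washed, stained with 0.1% trypan blue in PBS for 5 min, then viewed by phase-contrast microscopy at 40×.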

Row | Structure (SMILES) | Drug uptake [1] | Activity (Bos taurus [2]) | Kb (Bos taurus [3]) | Activity (A549 [4]) | Activity [5] | IC50 [6] | Activity (Bos taurus [7]) | Flu intensity [8] | Flu intensity [9] | Flu intensity [10] | Flu intensity [11] | Flu intensity [12] | Drug uptake [13] | Activity (A549 [14])
1 | CCC1=C(C)C2=C(c3ccc(O[C@H]4O[C@H](CO)[C@@H](O)[C@H](O)[C@H]4O)cc3)c3c(C)c(CC)c(C)n3[B-](F)(F)[N+]2=C1C | Active | Active | 3.4 ×10⁴ /M | Tde | Non-Toxic | > 10 µM | Active |  |  |  |  |  |  | 
2 | CCC1=C(C)C2=C(C)c3c(C)c(CC)c(C)n3[B-](F)(F)[N+]2=C1/C=C/c1ccc(O)cc1 | Active |  |  | Tde | Non-Toxic | 6.5 µM |  | 88 | 53.7 | 43.9 | 40.9 | 38.4 |  | 
3 | CCC1=C(C)C2=C(C)c3c(C)c(CC)c(C)n3[B-](F)(F)[N+]2=C1C |  |  |  |  |  | 6.8 µM |  |  |  |  |  |  | Active | 
4 | CCC1=C(C)C2=C(c3ccccc3)c3c(C)c(CC)c(C)n3[B-](F)(F)[N+]2=C1/C=C/c1ccc(O[C@H]2O[C@H](CO)[C@@H](O)[C@H](O)[C@H]2O)cc1 | Active |  |  | Tde | Non-Toxic | 2.5 µM |  |  |  |  |  |  |  | 
5 | CCC1=C(C)C2=C(c3ccc(O)cc3)c3c(C)c(CC)c(C)n3[B-](F)(F)[N+]2=C1C | Active |  |  | Tde | Non-Toxic | 2.1 µM |  |  |  |  |  |  |  | Active
6 | CCC1=C(C)C2=C(c3ccccc3)c3c(C)c(CC)c(C)n3[B-](F)(F)[N+]2=C1/C=C/c1ccc(O)cc1 | Active |  |  | Tde | Non-Toxic | 6.4 µM |  |  |  |  |  |  |  | 
